The values that follow come from ChEMBL document CHEMBL1153561, “Staphylococcus aureus clinical isolate with high-level methicillin resistance with an lytH mutation caused by IS1182 insertion” (2008).

Common to all, as to type: functional
The subject of experiment [1] is Staphylococcus aureus. Briefly: Antibacterial activity against high-level methicillin-resistant Staphylococcus aureus SRM563 harboring active lytH gene and inactive llm gene after 24 hrs by serial twofold dilution method. As to conditions: SRM563, 24 h. An outline of the steps:
(§1)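 Agar dilution MIC: tryptic soy agar plates carried serial twofold dilutions of antibiotic. Overnight tryptic soy broth cultures were diluted to about 10⁶ CFU/ml, and 1 μl of each suspension was spotted onto the plates. Plates were incubated 24 h at 37°C, then MICs were scored.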

Experiment [2] has as its system Staphylococcus aureus. Put plainly: Antibacterial activity against high-level methicillin-resistant Staphylococcus aureus SRM1832 harboring inactive lytH and inactive llm gene after 24 hrs by serial twofold dilution method. To be noted: SRM1832, 24 h. The procedure, abridged:
as §1

Experiment [3] relates to Staphylococcus aureus. Briefly: Antibacterial activity against high-level methicillin-resistant Staphylococcus aureus SRM1648 harboring inactive lytH gene and active llm gene after 24 hrs by serial twofold dilution method. To be noted: SRM1648, 24 h. The procedure, abridged:
as §1

Experiment [4] concerns Staphylococcus aureus. Put plainly: Antibacterial activity against high-level methicillin-resistant Staphylococcus aureus SRM1816 harboring inactive lytH and inactive llm gene after 24 hrs by serial twofold dilution method. To be noted: SRM1816, 24 h. The procedure, abridged: as §1
In experiment [5] the test system is Staphylococcus aureus. Put plainly: Antibacterial activity against high-level methicillin-resistant Staphylococcus aureus SRM551 harboring active lytH and llm gene after 24 hrs by serial twofold dilution method. To be noted: SRM551, 24 h. The procedure, abridged: as §1
The subject of experiment [6] is Staphylococcus aureus. Briefly: Antibacterial activity against high-level methicillin-resistant Staphylococcus aureus SRM1663 harboring inactive lytH gene and active llm gene after 24 hrs by serial twofold dilution method. To be noted: SRM1663, 24 h. An outline of the steps: as §1
For experiment [7], the system named is Staphylococcus aureus. Briefly: Antibacterial activity against high-level methicillin-resistant Staphylococcus aureus SRM1825 harboring inactive lytH and inactive llm gene after 24 hrs by serial twofold dilution method. To be noted: SRM1825, 24 h. An outline of the steps: as §1
In experiment [8] the test system is Staphylococcus aureus. Briefly: Antibacterial activity against high-level methicillin-resistant Staphylococcus aureus SR-17164 harboring inactive lytH gene and active llm gene after 24 hrs by serial twofold dilution method. To be noted: SR17164, 24 h. The procedure, abridged:
as §1

For experiment [9], the system named is Staphylococcus aureus. Put plainly: Antibacterial activity against low-level methicillin-resistant Staphylococcus aureus SR-17238 after 24 hrs by serial twofold dilution method. As to conditions: SR17238, 24 h. An outline of the steps: as §1
Experiment [10] relates to Staphylococcus aureus. Put plainly: Antibacterial activity against high-level methicillin-resistant Staphylococcus aureus SR-17164 harboring intact lytH gene after 24 hrs by serial twofold dilution method. As to conditions: SR17164, 24 h. The procedure, abridged: as §1
Experiment [11] relates to Staphylococcus aureus. Briefly: Antibacterial activity against high-level methicillin-resistant Staphylococcus aureus SR-17164 with lytH gene inactivated by insertion sequence IS1182 measured after 24 hrs by serial twofold dilution method. As to conditions: SR17164, 24 h. An outline of the steps: as §1
Experiment [12] deals with Staphylococcus aureus. Briefly: Antibacterial activity against high-level methicillin-resistant Staphylococcus aureus SRM1648 with deltarel-lytH region after 24 hrs by serial twofold dilution method. To be noted: SRM1648, 24 h. An outline of the steps:
as §1

For experiment [13], the system named is Staphylococcus aureus. Briefly: Antibacterial activity against high-level methicillin-resistant Staphylococcus aureus SR-17164 harboring lytH::IS1182 gene after 24 hrs by serial twofold dilution method. As to conditions: SR17164, 24 h. The procedure, abridged: as §1
Experiment [14] concerns Staphylococcus aureus. Briefly: Antibacterial activity against low-level methicillin-resistant Staphylococcus aureus SR-20202 after 24 hrs by serial twofold dilution method. As to conditions: SR20202, 24 h. The procedure, abridged:
as §1

In experiment [15] the test system is Staphylococcus aureus. Briefly: Antibacterial activity against low-level methicillin-resistant Staphylococcus aureus SR-20118 after 24 hrs by serial twofold dilution method. As to conditions: SR20118, 24 h. An outline of the steps:
as §1

In experiment [16] the test system is Staphylococcus aureus. Briefly: Antibacterial activity against methicillin-resistant Staphylococcus aureus SRM2148 containing pSR108 harboring deletion in rel-lytH region after 24 hrs by serial twofold dilution method. As to conditions: SRM2148, 24 h.
The subject of experiment [17] is Staphylococcus aureus. Briefly: Antibacterial activity against methicillin-resistant Staphylococcus aureus SRM2151 containing pSR108 harboring deletion in rel-lytH region after 24 hrs by serial twofold dilution method. As to conditions: SRM2151, 24 h.
Experiment [18] concerns Staphylococcus aureus. Briefly: Antibacterial activity against methicillin-resistant Staphylococcus aureus SRM1665 containing pSR108 harboring deletion in rel-lytH region after 24 hrs by serial twofold dilution method. As to conditions: SRM1665, 24 h.
The subject of experiment [19] is Staphylococcus aureus. Put plainly: Antibacterial activity against low-level methicillin-resistant Staphylococcus aureus SR-20280 after 24 hrs by serial twofold dilution method. As to conditions: SR20280, 24 h. An outline of the steps:
as §1

Experiment [20] relates to Staphylococcus aureus. Put plainly: Antibacterial activity against methicillin-resistant Staphylococcus aureus SRM2150 containing pSR108 harboring deletion in rel-lytH region after 24 hrs by serial twofold dilution method. To be noted: SRM2150, 24 h.
For experiment [21], the system named is Staphylococcus aureus. Put plainly: Antibacterial activity against methicillin-resistant Staphylococcus aureus SRM2149 containing pSR108 harboring deletion in rel-lytH region after 24 hrs by serial twofold dilution method. To be noted: SRM2149, 24 h.
The test system of experiment [22] is Staphylococcus aureus. Briefly: Antibacterial activity against low-level methicillin-resistant Staphylococcus aureus SR-20137 after 24 hrs by serial twofold dilution method. To be noted: SR20137, 24 h. The procedure, abridged: as §1
Experiment [23] concerns Staphylococcus aureus. Put plainly: Antibacterial activity against methicillin-resistant Staphylococcus aureus SRM1664 containing pSR100 harboring deletion in rel-lytH region after 24 hrs by serial twofold dilution method. To be noted: SRM1664, 24 h.

Structures are written as SMILES. ≈ marks a conversion by molar mass, not a printed value.

On to `Cc1nnc(SCC2=C(C(=O)O)N3C(=O)[C@@H](NC(=O)Cn4cnnn4)[C@H]3SC2)s1` [CEFAZOLIN], for which the MIC (as a rule, the lowest concentration that inhibits growth of the organism) is 12.5 µg/mL (≈ 27.5 µM) in the experiment on Staphylococcus aureus [1]; 200 µg/mL (≈ 440 µM) in the experiment on Staphylococcus aureus [2]; 400 µg/mL (≈ 880 µM) in the experiment on Staphylococcus aureus [3]; 100 µg/mL (≈ 220 µM) in the experiment with Staphylococcus aureus [4]; 200 µg/mL (≈ 440 µM) against Staphylococcus aureus [5]; 400 µg/mL (≈ 880 µM) in the experiment on Staphylococcus aureus [6]. The MIC in the experiment with Staphylococcus aureus [7] was found to be 200 µg/mL (≈ 440 µM); in the experiment on Staphylococcus aureus [8], 400 µg/mL (≈ 880 µM).

Regarding `C[C@@H](O)[C@H]1C(=O)N2C(C(=O)O)=C(SCCNC=N)C[C@H]12` [IMIPENEM ANHYDROUS], the MIC against Staphylococcus aureus [1] was 0.39 µg/mL (≈ 1.3 µM); in the experiment on Staphylococcus aureus [2], 50 µg/mL (≈ 167 µM); against Staphylococcus aureus [9] it was ≤ 0.1 µg/mL; in the experiment on Staphylococcus aureus [3], 100 µg/mL (≈ 334 µM); against Staphylococcus aureus [4], 25 µg/mL (≈ 83.5 µM); in the experiment with Staphylococcus aureus [10] it was 50 µg/mL (≈ 167 µM). Moreover, the MIC is 50 µg/mL (≈ 167 µM) against Staphylococcus aureus [5]; 100 µg/mL (≈ 334 µM) in the experiment on Staphylococcus aureus [6]; 50 µg/mL (≈ 167 µM) in the experiment with Staphylococcus aureus [7]; 100 µg/mL (≈ 334 µM) against Staphylococcus aureus [11]; 50 µg/mL (≈ 167 µM) against Staphylococcus aureus [12]; 100 µg/mL (≈ 334 µM) against Staphylococcus aureus [8]. In addition, the MIC against Staphylococcus aureus [13] worked out at 100 µg/mL (≈ 334 µM).

Turning to `COc1cccc(OC)c1C(=O)N[C@@H]1C(=O)N2[C@@H]1SC(C)(C)[C@@H]2C(=O)O` [METHICILLIN], the MIC stood at 12.5 µg/mL (≈ 32.9 µM) in the experiment on Staphylococcus aureus [1]; 25 µg/mL (≈ 65.7 µM) against Staphylococcus aureus [14]; 12.5 µg/mL (≈ 32.9 µM) against Staphylococcus aureus [15]; 800 µg/mL (≈ 2100 µM) in the experiment on Staphylococcus aureus [2]; 6.3 µg/mL (≈ 16.6 µM) in the experiment on Staphylococcus aureus [9]; 1600 µg/mL (≈ 4210 µM) against Staphylococcus aureus [3]. The MIC was 12.5 µg/mL (≈ 32.9 µM) in the experiment on Staphylococcus aureus [16]; 100 µg/mL (≈ 263 µM) in the experiment on Staphylococcus aureus [4]; 6.3 µg/mL (≈ 16.6 µM) in the experiment on Staphylococcus aureus [17]; 800 µg/mL (≈ 2100 µM) in the experiment on Staphylococcus aureus [10]; 800 µg/mL (≈ 2100 µM) in the experiment on Staphylococcus aureus [5]; 25 µg/mL (≈ 65.7 µM) in the experiment with Staphylococcus aureus [18]. For the same compound, the MIC stood at 1600 µg/mL (≈ 4210 µM) in the experiment on Staphylococcus aureus [6]; 400 µg/mL (≈ 1050 µM) with Staphylococcus aureus [7]; 6.3 µg/mL (≈ 16.6 µM) with Staphylococcus aureus [19]; 1600 µg/mL (≈ 4210 µM) against Staphylococcus aureus [11]; 50 µg/mL (≈ 131 µM) in the experiment on Staphylococcus aureus [20]; 25 µg/mL (≈ 65.7 µM) against Staphylococcus aureus [21]. Also, the MIC in the experiment with Staphylococcus aureus [22] was determined as 12.5 µg/mL (≈ 32.9 µM); against Staphylococcus aureus [12] it was 1600 µg/mL (≈ 4210 µM); in the experiment with Staphylococcus aureus [23], 6.3 µg/mL (≈ 16.6 µM); in the experiment with Staphylococcus aureus [8] it was 1600 µg/mL (≈ 4210 µM); with Staphylococcus aureus [13] it was 1600 µg/mL (≈ 4210 µM).
